# Measured values from ChEMBL document CHEMBL1124161, “4-Hydroxy-3-quinolinecarboxamides with antiarthritic and analgesic activities” (J Med Chem, 1988).
# Activity calls are given as the source filed them. The rule behind the calls is not given here.
# Assays:
# Mus musculus [1] = experiment: Analgesic activity against acetic acid induced writhing test in mouse after peroral administration; format: functional; conditions: Mus musculus, po; read-out: ED50
# Rattus norvegicus [2] = experiment: Antiinflammatory activity against carrageenan-induced foot edema in rat after peroral administration of 25 mg/kg; IA means Inactive; format: functional, organism-based; set-up: dose 25 mg/kg
# Rattus norvegicus [3] = experiment: Antiarthritis activity against adjuvant-induced arthritis in rats after peroral administration at 15 mg/kg; IA=Inactive; format: functional, organism-based; set-up: dose 15 mg/kg
# How it was run: (§1)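 Groups of five male Lewis rats, 40–50 days old, given intraplantar injection in right hind paw of 0.6 mg Mycobacterium butyricum in 0.1 mL Bayol 55. Drug given in food from adjuvant day to day 17. Injected and noninjected hind paw volumes measured day 17 against normal controls. ED50 by least-squares curve fitting or Litchfield–Wilcoxon probit.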
# Mus musculus [4] = experiment: Analgesic activity against acetic acid induced writhing test in mouse after peroral administration, treatment 6 hr before testing; format: functional; conditions: po
# How it was run: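 Groups of 10 female mice (20–22 g), fasted 7 h, dosed orally 6 h before ip injection of 0.2 mL 1% aqueous acetic acid. Stretching and writhing movements counted from minute 5 to 20 after irritant. ED50 evaluated graphically or by computerized least-squares curve fitting.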
# Rattus norvegicus [5] = experiment: Ulcerogenic effect after oral administration (gastric ulcer); format: functional
# How it was run: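 Groups of eight female rats (120–150 g), fasted 24 h, dosed orally; killed 7 h later and stomachs scored. Ulceration index = (mean ulcer degree × rats with ulcers / number of rats) × 100, ulcers being scores above 0.5. ED100 (index 100, max 300) read graphically.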
# Rattus norvegicus [6] = experiment: Ulcerogenic effect after oral administration (intestinal ulcer); format: functional
# How it was run: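 Nonfasted male rats (150–180 g) killed 24 h after oral dosing, and intestinal ulcers scored. Ulceration index = (mean degree × rats with ulcers / rats) × 100. ED100 (index 100) determined graphically.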
# Rattus norvegicus [7] = organism: Rattus norvegicus; experiment: Antiarthritis activity against adjuvant-induced arthritis in rats; format: functional; how it was run: as §1
# Rattus norvegicus [8] = experiment: Anti-arthritis activity against adjuvant-induced arthritis in rats after peroral administration; format: functional; conditions: Rattus norvegicus, po; read-out: ED50; how it was run: as §1
# Rattus norvegicus [9] = experiment: Antiinflammatory activity against carrageenan-induced foot edema in rat; format: functional
# How it was run: (§2)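 Groups of eight male Sprague-Dawley rats (150–180 g) dosed orally at the time of subplantar injection of 0.5 mg carrageenin. Paw volume difference measured before and 5 h after injection. Expressed as ED40, estimated graphically or by Litchfield–Wilcoxon probit analysis.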
# [10] = molecular target: T1, Polyunsaturated fatty acid 5-lipoxygenase (Rattus norvegicus, UniProt P12527); experiment: Inhibition of 5-lipoxygenase from rat peritoneal neutrophils in vitro
# T1 sequence (P12527 whole entry): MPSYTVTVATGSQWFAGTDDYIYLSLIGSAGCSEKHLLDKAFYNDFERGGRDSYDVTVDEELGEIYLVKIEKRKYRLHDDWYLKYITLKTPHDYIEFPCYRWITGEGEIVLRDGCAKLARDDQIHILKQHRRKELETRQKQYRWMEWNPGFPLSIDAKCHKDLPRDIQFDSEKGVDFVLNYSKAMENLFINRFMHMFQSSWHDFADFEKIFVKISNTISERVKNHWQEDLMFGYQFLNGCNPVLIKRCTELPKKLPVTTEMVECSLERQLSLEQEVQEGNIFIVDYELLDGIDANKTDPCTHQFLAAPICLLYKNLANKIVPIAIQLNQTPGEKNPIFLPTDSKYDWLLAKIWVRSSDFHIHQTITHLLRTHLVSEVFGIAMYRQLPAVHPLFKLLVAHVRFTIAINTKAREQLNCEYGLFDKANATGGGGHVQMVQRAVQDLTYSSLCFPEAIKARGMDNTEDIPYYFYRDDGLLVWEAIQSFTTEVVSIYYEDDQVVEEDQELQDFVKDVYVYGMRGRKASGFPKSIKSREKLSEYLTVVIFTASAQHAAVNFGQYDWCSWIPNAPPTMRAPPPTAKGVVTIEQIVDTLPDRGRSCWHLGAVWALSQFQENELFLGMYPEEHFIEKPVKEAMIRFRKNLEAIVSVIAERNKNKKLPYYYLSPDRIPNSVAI
# Cyclooxygenase = molecular target: T2, Cyclooxygenase (Bos taurus, UniProt O62664+O62698); experiment: Inhibition of bovine Prostaglandin G/H synthase in seminal vesicle microsomes in vitro
# T2 sequence (O62664 whole entry): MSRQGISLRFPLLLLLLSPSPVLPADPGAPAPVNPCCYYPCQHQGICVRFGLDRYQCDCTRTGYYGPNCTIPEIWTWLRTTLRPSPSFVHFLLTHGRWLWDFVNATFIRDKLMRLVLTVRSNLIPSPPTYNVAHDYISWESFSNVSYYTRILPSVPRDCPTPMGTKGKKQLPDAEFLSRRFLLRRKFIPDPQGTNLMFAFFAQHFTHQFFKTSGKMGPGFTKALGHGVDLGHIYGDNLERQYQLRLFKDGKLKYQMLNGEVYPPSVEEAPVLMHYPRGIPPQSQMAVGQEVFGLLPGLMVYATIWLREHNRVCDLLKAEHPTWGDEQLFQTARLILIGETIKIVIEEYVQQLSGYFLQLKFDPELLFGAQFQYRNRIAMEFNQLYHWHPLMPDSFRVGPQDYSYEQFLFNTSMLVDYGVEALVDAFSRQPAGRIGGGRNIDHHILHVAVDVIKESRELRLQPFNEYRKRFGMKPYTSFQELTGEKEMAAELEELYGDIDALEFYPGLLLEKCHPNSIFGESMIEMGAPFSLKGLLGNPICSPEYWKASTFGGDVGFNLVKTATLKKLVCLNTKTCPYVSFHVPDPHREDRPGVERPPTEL
# T2 sequence (O62698 whole entry): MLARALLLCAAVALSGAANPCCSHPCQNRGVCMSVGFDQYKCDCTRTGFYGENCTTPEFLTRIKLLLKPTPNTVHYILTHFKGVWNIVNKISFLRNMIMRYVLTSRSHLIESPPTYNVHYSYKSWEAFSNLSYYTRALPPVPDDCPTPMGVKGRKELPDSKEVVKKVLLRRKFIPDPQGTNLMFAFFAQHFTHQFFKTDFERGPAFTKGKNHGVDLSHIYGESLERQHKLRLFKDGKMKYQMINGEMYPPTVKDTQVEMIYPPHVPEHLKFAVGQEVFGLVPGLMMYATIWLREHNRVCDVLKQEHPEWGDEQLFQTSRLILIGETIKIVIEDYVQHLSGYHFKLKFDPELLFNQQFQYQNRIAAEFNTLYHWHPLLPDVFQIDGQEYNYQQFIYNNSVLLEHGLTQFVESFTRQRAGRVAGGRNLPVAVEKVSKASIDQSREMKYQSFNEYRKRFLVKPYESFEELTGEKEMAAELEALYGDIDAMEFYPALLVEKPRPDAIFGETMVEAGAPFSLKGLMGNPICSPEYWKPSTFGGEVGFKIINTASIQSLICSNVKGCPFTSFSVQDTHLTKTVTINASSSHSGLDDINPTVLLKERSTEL
# Rattus norvegicus [11] = experiment: Antiinflammatory activity against carrageenan-induced foot edema in rat after peroral administration of 300 mg/kg; IA=Inactive; format: functional, organism-based; set-up: dose 300 mg/kg
# Rattus norvegicus [12] = experiment: Antiinflammatory activity against carrageenan-induced foot edema after peroral administration in rat; format: functional; conditions: po; how it was run: as §2
# Mus musculus [13] = experiment: Analgesic activity against acetic acid induced writhing test in mouse administered peroral dose of 25 mg/kg; IA=Inactive; format: functional, organism-based; set-up: dose 25 mg/kg
# How it was run: (§3)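 Female mice (20–22 g), groups of 10, fasted 7 h; drug given orally 30 min before intraperitoneal injection of 0.2 mL 1% aqueous acetic acid. Stretching/writhing movements counted from minute 5 to 20 after irritant.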
# Rattus norvegicus [14] = experiment: Antiinflammatory activity against carrageenan-induced foot edema in rat after oral administration of 25 mg/kg; IA=Inactive; format: functional, organism-based; set-up: dose 25 mg/kg
# Rattus norvegicus [15] = experiment: Antiinflammatory activity against carrageenan-induced foot edema in rat after oral administration of 20 mg/kg; IA=Inactive; format: functional, organism-based; set-up: dose 20 mg/kg
# Rattus norvegicus [16] = experiment: Antiinflammatory activity against carrageenan-induced foot edema in rat after peroral administration; format: functional; conditions: po; how it was run: as §2
# Mus musculus [17] = experiment: Analgesic activity against acetic acid induced writhing test in mouse after peroral administration at 100 mg/kg; IA=Inactive; format: functional, organism-based; set-up: dose 100 mg/kg; how it was run: as §3
# Mus musculus [18] = experiment: Analgesic activity against acetic acid induced writhing test in mouse after peroral administration at 25 mg/kg; IA=Inactive; format: functional, organism-based; set-up: dose 25 mg/kg; how it was run: as §3
# Mus musculus [19] = experiment: Analgesic activity against acetic acid induced writhing test in mouse administered po at 100 mg/kg; IA=Inactive; format: functional, organism-based; set-up: dose 100 mg/kg; how it was run: as §3
structure (smiles),measurement,setting,value
COCc1nc2c(C(F)(F)F)cccc2c(O)c1C(=O)Nc1nccs1,ED50,Mus musculus [1],25 mg/kg
same,ED50,Rattus norvegicus [2],inactive
C[C@@H](N)c1nc2c(C(F)(F)F)cccc2c(O)c1C(=O)Nc1nccs1,ED50,Mus musculus [1],> 100 mg/kg
same,ED50,Rattus norvegicus [3],inactive
CCC(=O)N[C@@H](CC)c1nc2c(C(F)(F)F)cccc2c(O)c1C(=O)Nc1nccs1,ED50,Mus musculus [1],20 mg/kg
same,ED50,Mus musculus [4],4 mg/kg
same,ED100,Rattus norvegicus [5],>300 mg/kg
same,ED100,Rattus norvegicus [6],>100 mg/kg
same,ED50,Rattus norvegicus [7],3.5 mg/kg
same,ED50,Rattus norvegicus [8],3 mg/kg
same,ED40,Rattus norvegicus [9],> 100 mg/kg
same,IC50,[10],2000 nM
same,IC50,Cyclooxygenase,400 nM
O=C(Nc1nccs1)c1cnc2cc(Cl)ccc2c1O,ED50,Mus musculus [1],> 100 mg/kg
same,ED50,Rattus norvegicus [11],inactive
CCCCC(O)c1nc2c(C(F)(F)F)cccc2c(O)c1C(=O)Nc1nccs1 (stereo not drawn),ED50,Mus musculus [1],≥ 100 mg/kg
same,ED50,Rattus norvegicus [8],> 20 mg/kg
same,ED40,Rattus norvegicus [12],> 100 mg/kg
C=Cc1nc2c(C(F)(F)F)cccc2c(O)c1C(=O)Nc1nccs1,ED50,Mus musculus [13],inactive
same,ED50,Rattus norvegicus [14],inactive
CCCCc1nc2c(C(F)(F)F)cccc2c(O)c1C(=O)Nc1nccs1,ED50,Mus musculus [1],50 mg/kg
same,ED50,Rattus norvegicus [15],inactive
CN1C(C(=O)Nc2ccccn2)=C(O)c2ccccc2S1(=O)=O [PIROXICAM],ED50,Mus musculus [1],3.3 mg/kg
same,ED100,Rattus norvegicus [5],9 mg/kg
same,ED100,Rattus norvegicus [6],20 mg/kg
same,ED50,Rattus norvegicus [8],0.8 mg/kg
same,ED40,Rattus norvegicus [16],8 mg/kg
same,IC50,[10],> 100000 nM
O=C(Nc1nccs1)c1c(C(Cl)Cl)nc2c(C(F)(F)F)cccc2c1O,ED50,Mus musculus [1],1.1 mg/kg
same,ED100,Rattus norvegicus [5],270 mg/kg
same,ED100,Rattus norvegicus [6],>500 mg/kg
same,ED50,Rattus norvegicus [8],48 mg/kg
same,ED40,Rattus norvegicus [16],> 100 mg/kg
same,IC50,[10],2000 nM
same,IC50,Cyclooxygenase,1800 nM
CC(C)(C)C(O)c1nc2c(C(F)(F)F)cccc2c(O)c1C(=O)Nc1nccs1 (stereo not drawn),ED50,Mus musculus [1],50 mg/kg
same,ED50,Rattus norvegicus [8],1.5 mg/kg
same,ED40,Rattus norvegicus [12],4 mg/kg
CCCCCCCCCCCC(=O)OC(CC)c1nc2c(C(F)(F)F)cccc2c(O)c1C(=O)Nc1nccs1 (stereo not drawn),ED50,Mus musculus [17],inactive
same,ED50,Rattus norvegicus [8],> 5 mg/kg
CC(Cl)(Cl)c1nc2c(C(F)(F)F)cccc2c(O)c1C(=O)Nc1nccs1,ED50,Mus musculus [18],inactive
CCC(=O)OC(c1nc2c(C(F)(F)F)cccc2c(O)c1C(=O)Nc1ccccn1)C(C)C (stereo not drawn),ED50,Mus musculus [19],inactive
same,ED50,Rattus norvegicus [8],5 mg/kg
